Reference: ChEMBL document CHEMBL5678808, “Human target validation of phosphoinositide 3-kinase (PI3K)β: effects on platelets and insulin sensitivity, using AZD6482 a novel PI3Kβ inhibitor” (J Thromb Haemost, 2012)

Assays:
[1] = target: DNA-dependent protein kinase catalytic subunit (Homo sapiens, UniProt P78527); assay: Inhibition of human DNA-PK assessed as reduction in protein phosphorylation by ELISA
How it was run: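 Recombinant human DNA-PK was tested in a functional assay, with substrate protein phosphorylation read by ELISA. IC50 is reported as mean ± SEM, with the number of determinations given.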

[2] = target: Vascular endothelial growth factor receptor 2 (Homo sapiens, UniProt P35968); assay: Inhibition of human KDR
Homo sapiens = species on record: Homo sapiens; assay: Inhibition of human CDK2/Cyclin A at 10 uM relative to control
[3] = target: Serine/threonine-protein kinase PAK 4 (Homo sapiens) (UniProt O96013); assay: Inhibition of human PAK4 at 10 uM relative to control
[4] = target: Homeodomain-interacting protein kinase 3 (Homo sapiens) (UniProt Q9H422); assay: Inhibition of human HIPK3 at 10 uM relative to control
Rattus norvegicus [5] = assay: Insulin sensitizing activity in Sprague-Dawley rat hyperinsulinemic-euglycemic glucose clamp model assessed as glucose infusion rate required to maintain euglycemia during infusion of human insulin at 1000 ug/kg/min, iv for 2 mins followed by 50 ug/kg/min, iv for 28 mins measured during clamp 1 (reference value: 124 +/- 4 umol/min/kg); format: functional; conditions: time 30 min, 0.5 h
How it was run: (§1)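 Anesthetized rats; hyperinsulinemic–euglycemic clamp with human insulin infused. A baseline clamp (Clamp1) was followed by a second clamp (Clamp2) with vehicle or drug i.v. The drug was given as a low dose (1000 μg kg−1 + 50 μg kg min−1) or a high dose (6000 μg kg−1 + 300 μg kg min−1). Steady-state glucose infusion rate for euglycemia was recorded, with plasma glucose, human insulin and total insulin; mean ± SEM, n = 4–5/group.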

Rattus norvegicus [6] = assay: Insulin sensitizing activity in Sprague-Dawley rat hyperinsulinemic-euglycemic glucose clamp model assessed as total insulin level during infusion of human insulin at 1000 ug/kg/min, iv for 2 mins followed by 50 ug/kg/min, iv for 28 mins measured during clamp 2 (reference value: 2.2 +/- 0.1 nM); format: functional; conditions: time 30 min, 0.5 h; how it was run: as §1
[7] = Plasma concentration in human at 0.9 to 13.5 mg, iv administered for 3 hrs via infusion by LC-MS/MS analysis; format: ADME, organism-based; conditions: dose 0.9-13.5 mg
How it was run: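 Randomized, double-blind, placebo-controlled single ascending dose study in healthy males aged 18–36, given a 3-h i.v. infusion. Plasma drug was measured by protein precipitation then LC-MS/MS, with non-compartmental PK analysis. The 3-h end-of-infusion sample was taken as steady-state concentration; mean, n = 6/dose.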

Chain of Vascular endothelial growth factor receptor 2 (P35968 whole entry): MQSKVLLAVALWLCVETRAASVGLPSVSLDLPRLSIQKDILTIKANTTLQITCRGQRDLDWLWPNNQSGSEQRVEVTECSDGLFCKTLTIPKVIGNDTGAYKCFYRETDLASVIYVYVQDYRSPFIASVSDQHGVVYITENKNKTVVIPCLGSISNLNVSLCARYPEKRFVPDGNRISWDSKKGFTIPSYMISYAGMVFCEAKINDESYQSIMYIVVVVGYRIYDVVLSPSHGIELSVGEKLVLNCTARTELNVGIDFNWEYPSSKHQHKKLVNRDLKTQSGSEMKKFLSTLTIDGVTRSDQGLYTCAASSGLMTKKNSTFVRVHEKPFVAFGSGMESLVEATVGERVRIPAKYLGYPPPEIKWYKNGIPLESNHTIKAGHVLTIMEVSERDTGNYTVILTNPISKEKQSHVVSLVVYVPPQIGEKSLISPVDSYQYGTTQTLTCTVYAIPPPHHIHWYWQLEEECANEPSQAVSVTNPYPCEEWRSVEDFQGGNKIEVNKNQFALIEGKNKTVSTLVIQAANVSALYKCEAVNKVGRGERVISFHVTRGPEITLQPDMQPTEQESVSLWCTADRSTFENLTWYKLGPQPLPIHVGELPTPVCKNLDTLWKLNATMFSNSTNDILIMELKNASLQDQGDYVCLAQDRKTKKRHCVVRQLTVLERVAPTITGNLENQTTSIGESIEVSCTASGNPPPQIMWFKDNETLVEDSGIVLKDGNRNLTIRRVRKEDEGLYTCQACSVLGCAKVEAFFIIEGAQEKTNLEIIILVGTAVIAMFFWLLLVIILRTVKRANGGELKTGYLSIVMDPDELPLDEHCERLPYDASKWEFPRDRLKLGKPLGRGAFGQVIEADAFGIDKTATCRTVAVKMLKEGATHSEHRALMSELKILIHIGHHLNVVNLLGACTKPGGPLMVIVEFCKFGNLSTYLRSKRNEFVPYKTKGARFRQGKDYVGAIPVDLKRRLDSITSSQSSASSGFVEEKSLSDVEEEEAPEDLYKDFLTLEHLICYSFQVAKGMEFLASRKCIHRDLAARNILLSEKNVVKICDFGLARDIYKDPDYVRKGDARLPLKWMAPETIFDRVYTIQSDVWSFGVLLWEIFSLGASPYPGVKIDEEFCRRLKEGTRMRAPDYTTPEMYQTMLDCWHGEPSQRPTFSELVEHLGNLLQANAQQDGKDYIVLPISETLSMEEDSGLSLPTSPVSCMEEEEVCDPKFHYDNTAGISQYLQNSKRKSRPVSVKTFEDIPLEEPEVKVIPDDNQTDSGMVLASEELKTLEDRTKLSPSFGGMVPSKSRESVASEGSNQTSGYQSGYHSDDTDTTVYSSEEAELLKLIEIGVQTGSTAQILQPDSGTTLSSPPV
Chain of Homeodomain-interacting protein kinase 3 (Homo sapiens) (Q9H422 whole entry, looked up, the tested form may be a part): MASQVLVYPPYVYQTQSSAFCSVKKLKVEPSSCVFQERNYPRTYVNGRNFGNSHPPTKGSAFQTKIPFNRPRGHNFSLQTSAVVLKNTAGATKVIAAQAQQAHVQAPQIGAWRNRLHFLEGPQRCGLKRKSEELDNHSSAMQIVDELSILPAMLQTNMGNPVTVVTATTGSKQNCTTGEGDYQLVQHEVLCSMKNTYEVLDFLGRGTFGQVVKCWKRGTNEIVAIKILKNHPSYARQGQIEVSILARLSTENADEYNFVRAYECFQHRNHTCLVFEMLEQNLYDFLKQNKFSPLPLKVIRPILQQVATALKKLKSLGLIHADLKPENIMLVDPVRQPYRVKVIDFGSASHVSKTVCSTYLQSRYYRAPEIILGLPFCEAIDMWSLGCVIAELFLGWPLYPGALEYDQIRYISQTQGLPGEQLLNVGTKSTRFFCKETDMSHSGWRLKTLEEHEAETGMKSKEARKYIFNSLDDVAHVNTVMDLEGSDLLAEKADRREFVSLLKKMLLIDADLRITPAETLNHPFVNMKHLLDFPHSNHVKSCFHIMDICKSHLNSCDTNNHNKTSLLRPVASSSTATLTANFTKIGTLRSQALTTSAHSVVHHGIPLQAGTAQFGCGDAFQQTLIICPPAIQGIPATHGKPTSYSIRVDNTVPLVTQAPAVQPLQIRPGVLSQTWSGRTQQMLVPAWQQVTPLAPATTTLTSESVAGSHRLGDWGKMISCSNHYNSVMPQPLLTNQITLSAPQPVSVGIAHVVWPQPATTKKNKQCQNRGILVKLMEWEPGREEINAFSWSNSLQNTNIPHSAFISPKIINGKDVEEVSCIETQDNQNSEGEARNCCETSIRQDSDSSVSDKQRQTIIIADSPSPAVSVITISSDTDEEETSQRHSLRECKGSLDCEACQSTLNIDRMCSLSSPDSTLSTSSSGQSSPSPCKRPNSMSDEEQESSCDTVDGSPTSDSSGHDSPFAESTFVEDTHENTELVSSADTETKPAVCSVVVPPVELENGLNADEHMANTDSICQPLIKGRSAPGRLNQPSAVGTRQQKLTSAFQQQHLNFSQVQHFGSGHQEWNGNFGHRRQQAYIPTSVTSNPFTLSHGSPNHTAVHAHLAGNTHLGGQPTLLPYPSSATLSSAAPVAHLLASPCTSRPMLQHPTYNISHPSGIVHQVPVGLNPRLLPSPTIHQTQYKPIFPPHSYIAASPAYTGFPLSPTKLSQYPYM
Chain of Serine/threonine-protein kinase PAK 4 (Homo sapiens) (O96013 whole entry, looked up): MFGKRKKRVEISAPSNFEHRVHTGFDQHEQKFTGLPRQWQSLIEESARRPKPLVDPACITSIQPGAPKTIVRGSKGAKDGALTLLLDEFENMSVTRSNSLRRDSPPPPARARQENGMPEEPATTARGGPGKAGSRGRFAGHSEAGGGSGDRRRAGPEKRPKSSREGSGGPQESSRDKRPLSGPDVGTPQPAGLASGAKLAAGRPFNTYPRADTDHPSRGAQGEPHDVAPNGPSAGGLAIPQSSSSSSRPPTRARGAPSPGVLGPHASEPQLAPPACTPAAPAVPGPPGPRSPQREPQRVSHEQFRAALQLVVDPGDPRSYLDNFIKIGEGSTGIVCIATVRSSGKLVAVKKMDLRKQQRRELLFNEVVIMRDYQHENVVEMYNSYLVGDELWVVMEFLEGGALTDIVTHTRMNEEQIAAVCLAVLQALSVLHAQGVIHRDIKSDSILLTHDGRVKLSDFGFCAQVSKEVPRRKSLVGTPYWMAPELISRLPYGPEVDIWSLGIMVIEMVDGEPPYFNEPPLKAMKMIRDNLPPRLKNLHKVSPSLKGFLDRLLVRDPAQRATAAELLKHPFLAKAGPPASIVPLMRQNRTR

Cc1cc([C@@H](C)Nc2ccccc2C(=O)O)c2nc(N3CCOCC3)cc(=O)n2c1 [AZD-6482]
IC50 [1]: 420 nM | IC50 [2]: > 117000 nM | inhibition (Homo sapiens): -1.6% | inhibition [3]: -6.4% | inhibition [4]: 7.2% | Activity (Rattus norvegicus [5]): 105 µmol/min/kg | Activity (Rattus norvegicus [6]): 2.2 nM | concentration at 3 h [7]: < 5 nM
